Reference: ChEMBL document CHEMBL1932946, “Design, synthesis and anticonvulsant evaluation of novel N-(4-substituted phenyl)-2-[4-(substituted) benzylidene]-hydrazinecarbothio amides” (Eur J Med Chem, 2012)
Active and inactive are the calls of the source.

Experiments:
Mus musculus [1] = assay: Anticonvulsant activity in albino CF-1 mouse assessed as protection against subcutaneous metrazol-induced seizure at 300 mg/kg, ip after 0.5 hrs; assay type: functional, organism-based; parameters: dose 300 mg/kg
Outline: (§1)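 Mice (male CF-1 albino, 18–25 g) pretreated i.p. with 30, 100 or 300 mg/kg in 0.5% methyl cellulose. Metrazol, at a dose convulsing 97% of animals, injected subcutaneously into the loose skin fold at the midline of the neck. Animals isolated and watched for 30 min for absence of seizure. Minimum dose active in half or more of mice recorded.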

Mus musculus [2] = assay: Anticonvulsant activity in ip dosed albino CF-1 mouse assessed as protection against maximal electroshock-induced seizures after 2 hrs; assay type: functional; conditions: albino CF-1, ip, read-out: MED
Outline: (§2)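 Male CF-1 mice (18–25 g) received compound suspended in 0.5% methyl cellulose, i.p. at 30, 100 or 300 mg/kg. A 60 Hz alternating current (50 mA, 0.2 s) was delivered through corneal electrodes primed with 0.5% tetracaine HCl. Protection was defined as abolition of the hind limb tonic extensor component. The value reported is the minimum dose active in half or more of mice.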

Mus musculus [3] = assay: Anticonvulsant activity in ip dosed albino CF-1 mouse assessed as protection against maximal electroshock-induced seizures after 4 hrs; assay type: functional; conditions: albino CF-1, ip, read-out: MED
Outline: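 Male CF-1 albino mice (18–25 g) dosed i.p. at 30, 100 and 300 mg/kg as suspension in 0.5% methyl cellulose. 60 Hz alternating current, 50 mA, delivered 0.2 s via corneal electrodes primed with 0.5% tetracaine HCl electrolyte. Protection = abolition of hind limb tonic extensor component. Value reported is the minimum dose active in half or more of mice.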

Mus musculus [4] = assay: Anticonvulsant activity in albino CF-1 mouse assessed as protection against subcutaneous metrazol-induced seizure at 300 mg/kg, ip after 4 hrs; assay type: functional, organism-based; parameters: dose 300 mg/kg; outline: as §1
Mus musculus [5] = assay: Anticonvulsant activity in ip dosed albino CF-1 mouse assessed as protection against maximal electroshock-induced seizures after 0.5 hrs; assay type: functional; conditions: albino CF-1, ip, read-out: MED; outline: as §2
[6] = Neuroprotective activity in hippocampal slice assessed as protection against kainic acid-induced cell death using propidium iodide staining; assay type: functional, tissue-based; conditions: Hippocampus
Outline: (§3)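 Qualitative primary screen on organotypic hippocampal slice cultures. Cell death induced by NMDA or kainic acid, with or without test compound. Propidium iodide present in all wells; PI fluorescence intensity taken as proportional to cell death.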

[7] = Octanol-phosphate buffer partition coefficient, log P of the compound at 5 mg after 24 hrs by UV spectroscopic analysis; assay type: physicochemical
Outline: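 5 mg compound added to 10 mL octanol plus 10 mL phosphate buffer in a stoppered tube. Mixture shaken mechanically 24 h at room temperature, then left 6 h in a separating funnel to equilibrate.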

[8] = Neuroprotective activity in hippocampal slice assessed as protection against NMDA-induced cell death using propidium iodide staining; assay type: functional, tissue-based; conditions: Hippocampus; outline: as §3
Mus musculus [9] = species: Mus musculus; assay: Protective index, ratio of TD50 for albino CF-1 mouse to ED50 for albino CF-1 mouse by 6 Hz psychomotor seizure test; assay type: functional
Mus musculus [10] = assay: Neurotoxicity in albino CF-1 mouse assessed as minimum motor impairment at 300 mg/kg, ip after 0.5 hrs by rotarod test; assay type: toxicity, organism-based; parameters: dose 300 mg/kg, route intraperitoneal; conditions: in vivo
Outline: (§4)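 Minimal motor impairment assessed in male CF-1 albino mice (18–25 g) at 0.5 and 4 h after i.p. doses of 30, 100 and 300 mg/kg, given in 0.5% methyl cellulose. Minimum dose toxic in half or more of mice recorded.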

[11] = Neurotoxicity in ip dosed albino CF-1 mouse assessed as minimum motor impairment after 0.5 hrs by rotarod test; assay type: toxicity, organism-based; conditions: in vivo
Mus musculus [12] = assay: Anticonvulsant activity in albino CF-1 mouse assessed as protection against 6 Hz psychomotor seizure at 100 mg/kg, ip after 1 hr by minimal clonic seizure test; assay type: functional
Outline: (§5)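 Male CF-1 albino mice (18–25 g) given compound i.p., suspended in 0.5% methyl cellulose, 100 mg/kg in screen. Four mice per time point challenged at 0.25, 0.5, 1.0, 2.0 and 4.0 h via corneal electrodes (32 mA, 3 s, 6 Hz). Protection = absence of psychomotor seizure (minimal clonic phase, automatistic behaviours). Scored as animals protected/tested.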

Mus musculus [13] = assay: Anticonvulsant activity in albino CF-1 mouse assessed as protection against 6 Hz psychomotor seizure at 100 mg/kg, ip after 4 hrs by minimal clonic seizure test; assay type: functional, organism-based; parameters: dose 100 mg/kg; outline: as §5
Mus musculus [14] = assay: Anticonvulsant activity in albino CF-1 mouse assessed as protection against 6 Hz psychomotor seizure at 100 mg/kg, ip after 2 hrs by minimal clonic seizure test; assay type: functional; outline: as §5
Mus musculus [15] = assay: Anticonvulsant activity in albino CF-1 mouse assessed as protection against 6 Hz psychomotor seizure at 100 mg/kg, ip after 0.5 hrs by minimal clonic seizure test; assay type: functional; conditions: route intraperitoneal; outline: as §5
Mus musculus [16] = assay: Anticonvulsant activity in albino CF-1 mouse assessed as protection against 6 Hz psychomotor seizure at 100 mg/kg, ip after 0.25 hrs by minimal clonic seizure test; assay type: functional; conditions: route intraperitoneal; outline: as §5
Mus musculus [17] = assay: Neurotoxicity in albino CF-1 mouse assessed as minimum motor impairment at 300 mg/kg, ip after 4 hrs by rotarod test; assay type: toxicity, organism-based; parameters: dose 300 mg/kg, route intraperitoneal; conditions: in vivo; outline: as §4
Mus musculus [18] = assay: Anticonvulsant activity in ip dosed albino CF-1 mouse assessed as protection against 6 Hz psychomotor seizure after 0.5 hrs by minimal clonic seizure test; assay type: functional; conditions: albino CF-1, ip; outline: as §5

For `O=C1NC(=O)C(c2ccccc2)(c2ccccc2)N1` [PHENYTOIN], the Activity (Mus musculus [1]) was “inactive”, the minimal effective dose (Mus musculus [2]) was 30 mg/kg and the minimal effective dose (Mus musculus [3]) was 30 mg/kg. The Activity (Mus musculus [4]) was “inactive” and the minimal effective dose (Mus musculus [5]) was 30 mg/kg.

With `Fc1ccc(NC(=S)N/N=C/c2ccc(Oc3ccc(Cl)cc3)cc2)cc1` the Activity [6] was “inactive”, the logP at 24 h [7] was 5.78 and the Activity [8] was “inactive”. The “Ratio TD50/ED50” value (Mus musculus [9]) was over 2.5, the Activity (Mus musculus [10]) was “Non-toxic” and the TD50 at 0.5 h [11] was over 500 mg/kg. For the same compound, the Activity (Mus musculus [12]) was “Active”, the Activity (Mus musculus [13]) was “Active” and the Activity (Mus musculus [14]) was “Active”. The Activity (Mus musculus [15]) was 100%, the Activity (Mus musculus [16]) was 75% and the Activity (Mus musculus [17]) was “Non-toxic”. The ED50 (Mus musculus [18]) was over 200 mg/kg.
